Experimental findings from ChEMBL document CHEMBL1140469, “Novel, potent THC/anandamide (hybrid) analogs” (Bioorg Med Chem, 2007) are described below.

In assay [1] the test system is Mus musculus. Briefly: Hypothermic activity in mouse assessed as change in rectal temperature at 30 mg/kg, iv after 4 mins. The class given is functional. An outline of the steps: (§1)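 A separate group of mice had rectal temperature taken by thermistor probe inserted 25 mm, before and 4 min after iv dosing in ethanol:emulphor:saline 1:1:18. Change is the pre minus post difference. ED50 from regression against log dose, in µmol/kg; otherwise maximal change given with its dose. Maximum dose 30 mg/kg.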

The subject of assay [2] is Mus musculus. The experiment in a line: Induction of ring immobility in iv dosed mouse. The class given is functional. An outline of the steps:
(§2)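 Right after the temperature reading, iv-dosed mice (ethanol:emulphor:saline 1:1:18) were placed on a 5.5-cm ring set 16 cm high. Time spent motionless over 5 min was recorded. ED50 from regression against log dose, in µmol/kg; otherwise maximal effect given with its dose. Maximum dose 30 mg/kg.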

The next assay deals with Cannabinoid receptor 1 (Homo sapiens, UniProt P21554). Briefly: Displacement of [3H]CP-55940 from human CB1 receptor expressed in HEK293 cells. The class given is cell-based. In short, it runs like this: (§3)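 Membranes (50 µg) from HEK-293 cells stably expressing human CB1 (DMEM, 10% FBS) or CHO cells stably expressing human CB2 (DMEM, 10% FCS). Incubated with 0.5 nM [3H]CP55,940 and test compound (1 nM–10 µM) in buffer with BSA 5 mg/mL, 1 h at 30 °C. Filtration, scintillation counting. Ki from displacement data; three experiments in triplicate.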
In general terms: In a radioligand displacement assay an active substance lowers the binding of a labelled ligand.

A further assay has as its target Cannabinoid receptor 2 (Homo sapiens, UniProt P34972). Briefly: Displacement of [3H]CP-55940 from human CB2 receptor expressed in CHO cells. The class given is cell-based. In short, it runs like this: as §3
For assay [3], the system named is Mus musculus. Briefly: Suppression of spontaneous activity in iv dosed mouse. The class given is functional. An outline of the steps: (§4)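 Mice dosed iv in ethanol:emulphor:saline 1:1:18. After the 4-min tail-flick retest, each mouse spent 10 min in a photocell cage where beam interruptions were counted. Activity expressed as % of vehicle group, 6 mice/dose. ED50 from regression against log dose, in µmol/kg. Maximum dose 30 mg/kg.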

Assay [4] has as its system Mus musculus. The experiment in a line: Antinociceptive activity in mouse at 30 mg/kg, iv by tail filck test. The class given is functional. In short, it runs like this: (§5)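 Mouse tail flick to radiant heat from bright light, 10-s cutoff. Baseline latency taken, then iv tail-vein dosing in ethanol:emulphor:saline 1:1:18, 0.1 mL/10 g. Retested 4 min later. Result expressed as %MPE, 6 mice/dose. ED50 from least-squares linear regression against log dose, in µmol/kg. Doses above 30 mg/kg not given.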

Assay [5] concerns Mus musculus. Briefly: Suppression of spontaneous activity in mouse at 30 mg/kg, iv. The class given is functional. In short, it runs like this:
as §4

Assay [6] relates to Mus musculus. Briefly: Induction of ring immobility in mouse at 30 mg/kg, iv. The class given is functional. In short, it runs like this: as §2
The subject of assay [7] is Mus musculus. Briefly: Hypothermic activity in iv dosed mouse assessed as change in rectal temperature after 4 mins. The class given is functional. An outline of the steps:
as §1

For assay [8], the system named is Mus musculus. The experiment in a line: Antinociceptive activity in iv dosed mouse by tail filck test. The class given is functional. An outline of the steps:
as §5

Cannabinoid receptor 1, sequence (P21554 whole entry): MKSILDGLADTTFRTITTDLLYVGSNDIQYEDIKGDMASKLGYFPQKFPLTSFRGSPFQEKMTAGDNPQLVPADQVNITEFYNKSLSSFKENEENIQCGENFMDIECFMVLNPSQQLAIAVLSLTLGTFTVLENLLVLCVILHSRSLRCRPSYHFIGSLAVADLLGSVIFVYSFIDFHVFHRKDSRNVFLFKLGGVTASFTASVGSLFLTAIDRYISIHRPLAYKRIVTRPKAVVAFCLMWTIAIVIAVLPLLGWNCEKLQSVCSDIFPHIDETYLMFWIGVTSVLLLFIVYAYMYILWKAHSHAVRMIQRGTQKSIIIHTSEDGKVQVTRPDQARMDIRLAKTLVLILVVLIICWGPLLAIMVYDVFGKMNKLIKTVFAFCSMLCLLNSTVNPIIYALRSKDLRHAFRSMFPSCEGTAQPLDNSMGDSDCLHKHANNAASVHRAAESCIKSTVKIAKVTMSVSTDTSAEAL
Cannabinoid receptor 2, sequence (P34972 whole entry): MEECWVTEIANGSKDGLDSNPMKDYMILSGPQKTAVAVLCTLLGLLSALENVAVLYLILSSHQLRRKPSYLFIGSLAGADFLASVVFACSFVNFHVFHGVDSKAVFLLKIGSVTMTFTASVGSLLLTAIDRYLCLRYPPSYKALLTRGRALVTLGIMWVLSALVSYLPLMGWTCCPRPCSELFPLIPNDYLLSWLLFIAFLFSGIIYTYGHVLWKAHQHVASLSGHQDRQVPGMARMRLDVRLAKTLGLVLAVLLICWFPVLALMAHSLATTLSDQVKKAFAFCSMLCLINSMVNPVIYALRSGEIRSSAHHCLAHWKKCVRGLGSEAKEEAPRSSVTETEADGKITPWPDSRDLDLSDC

The ED50 is the dose that gives a 50% effect, or the effect in half of the subjects. Usually Ki stands for a measure of affinity in units of concentration, obtained from inhibition or displacement. A low value points to higher affinity. Regarding `CCCCCCC(C)(C)c1ccccc1/C=C\C/C=C\C/C=C\CCCC(=O)N[C@H](C)CO`, the Activity was -0.87 °C with Mus musculus [1] and 50% with Mus musculus [4]. For the same molecule, the ED50 in the assay with Mus musculus [2] worked out at 27.7 µmol/kg; in the assay with Mus musculus [3], 25.7 µmol/kg. Also, the Ki on Cannabinoid receptor 1 came out at 86.3 nM; at Cannabinoid receptor 2 it was 257 nM.
For the molecule `CCCCCCC(C)(C)c1cccc(OCC/C=C\C/C=C\C/C=C\CCCC(=O)N[C@H](C)CO)c1`, the Activity in the assay on Mus musculus [5] is 55%; in the assay on Mus musculus [1] it was -0.9 °C; with Mus musculus [6], 22%; with Mus musculus [4], 61%. For the same molecule, the results for the Ki on Cannabinoid receptor 1 and on Cannabinoid receptor 2 were 131 nM and 189 nM, respectively.
With `C[C@H](CO)NC(=O)CCC/C=C\C/C=C\CCOc1cccc(C(C)(C)CCCCN=[N+]=[N-])c1`, the median effective dose (ED50) with Mus musculus [7] was 1.95 µmol/kg; in the assay on Mus musculus [2] it was 0.3 µmol/kg; in the assay with Mus musculus [8] it was 0.2 µmol/kg; with Mus musculus [3], 0.2 µmol/kg. Also, the Ki amounted to 2.74 nM at Cannabinoid receptor 1 and 2.52 nM at Cannabinoid receptor 2.
For the molecule `CCCCCCC(C)(C)c1cccc(OCC/C=C\C/C=C\CCCC(=O)N[C@H](C)CO)c1`, the ED50 in the assay with Mus musculus [7] is 7.8 µmol/kg; in the assay on Mus musculus [2], 9.66 µmol/kg; in the assay on Mus musculus [8], 8.45 µmol/kg; in the assay with Mus musculus [3], 3.73 µmol/kg. Also, the Ki at Cannabinoid receptor 1 was 8.55 nM; at Cannabinoid receptor 2, 21.5 nM.
For the molecule `CCCCCCC(C)(C)c1ccc(OCC/C=C\C/C=C\CCCC(=O)N[C@H](C)CO)cc1`, the Activity in the assay with Mus musculus [5] was 44.9%; with Mus musculus [1] it was -0.5 °C; in the assay on Mus musculus [6], 13.4%; in the assay with Mus musculus [4], 30.7%. The Ki on Cannabinoid receptor 1 amounted to 195 nM; on Cannabinoid receptor 2, 78.2 nM.
With `C[C@H](CO)NC(=O)CCC/C=C\C/C=C\CCOc1cccc(C(C)(C)CCCCBr)c1`, the ED50 came to 2.1 µmol/kg in the assay with Mus musculus [7], 1.4 µmol/kg with Mus musculus [2], 0.8 µmol/kg in the assay with Mus musculus [8] and 0.7 µmol/kg with Mus musculus [3]. In addition, the Ki at Cannabinoid receptor 1 is 8.87 nM; at Cannabinoid receptor 2 it was 7.46 nM.
On to `C[C@H](CO)NC(=O)CCC/C=C\C/C=C\CCOc1cccc(C(C)(C)CCCCO)c1`, for which the ED50 with Mus musculus [7] amounted to 2.8 µmol/kg; with Mus musculus [2], 0.7 µmol/kg; in the assay with Mus musculus [8] it was 0.6 µmol/kg; in the assay with Mus musculus [3], 1.1 µmol/kg. Also, the Ki at Cannabinoid receptor 1 was 79 nM; at Cannabinoid receptor 2, 10.9 nM.
